# Source: ChEMBL document CHEMBL4376874, “Discovery of Potent and Selective Epidermal Growth Factor Receptor (EGFR) Bifunctional Small-Molecule Degraders” (J Med Chem, 2020)
# Active and inactive are the calls of the source. The calls are words filed in the database; no cut-off is given here.
# Experiments:
# [1] = system: von Hippel-Lindau disease tumor suppressor/Epidermal growth factor receptor (Homo sapiens), P00533+P40337 [UNDEFINED MUTATION]; assay: Protac activity at VHL/EGFR exon 19 deletion mutant in human HCC827 cells assessed as induction of EGFR degradation at up to 1 uM treated 8 hrs post serum starvation measured after 16 hrs by Western blot analysis; type: cell-based
# Outline: (§1)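 Cultured to 80% confluence in RPMI/1640 with 20% FBS at 37 °C and 5% CO2, then switched to serum-free medium for 8 h. Degraders were added over a concentration range up to 10 μM for 16 h, with gefitinib at 1 μM as reference. Lysates in Laemmli buffer were immunoblotted for EGFR, p-EGFR and p-AKT. DC50 came from band quantification by nonlinear regression (variable slope).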
# [2] = system: Protein cereblon/Epidermal growth factor receptor (Homo sapiens), P00533+Q96SW2 [UNDEFINED MUTATION]; assay: Protac activity at CRBN/EGFR exon 19 deletion mutant in human HCC827 cells assessed as induction of EGFR degradation at up to 1 uM treated 8 hrs post serum starvation measured after 16 hrs by Western blot analysis; type: cell-based
# NCI-H3255 [3] = assay: Antiproliferative activity against human H3255 cells measured after 3 days by CCK8 assay; type: functional, cell-based
# Outline: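 H3255 cells seeded 4000/well the night before, then exposed to serial dilutions for 3 days. Growth read by Cell Counting Kit-8; three independent experiments. IC50 from nonlinear regression (log inhibitor vs response, variable slope).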
# [4] = system: Epidermal growth factor receptor (Homo sapiens), P00533 [UNDEFINED MUTATION]; assay: Induction of EGFR exon 19 deletion mutant degradation in human HCC827 cells assessed as reduction in AKT phosphorylation up to 100 nM treated 8 hrs post serum starvation measured after 16 hrs by Western blot analysis; type: cell-based
# [5] = biological target: T1, Epidermal growth factor receptor (Homo sapiens, UniProt P00533); assay: Binding affinity to human wild-type partial length EGFR (R669 to V1011 residues) expressed in bacterial expression system by kinomescan assay
# [6] = system: Epidermal growth factor receptor (Homo sapiens), P00533 [UNDEFINED MUTATION]; assay: Induction of EGFR exon 19 deletion mutant degradation in human HCC827 cells assessed as reduction in EGFR autophosphorylation up to 100 nM treated 8 hrs post serum starvation measured after 16 hrs by Western blot analysis; type: cell-based
# [7] = system: Epidermal growth factor receptor (Homo sapiens), P00533 [L858R]; assay: Induction of EGFR L858R degradation in human H3255 cells up to 100 nM treated 8 hrs post serum starvation measured after 16 hrs by Western blot analysis; type: cell-based
# [8] = system: Epidermal growth factor receptor (Homo sapiens), P00533 [L858R]; assay: Induction of EGFR L858R degradation in human H3255 cells assessed as reduction in ATK phosphorylation up to 100 nM treated 8 hrs post serum starvation measured after 16 hrs by Western blot analysis; type: cell-based
# [9] = system: Epidermal growth factor receptor (Homo sapiens), P00533 [UNDEFINED MUTATION]; assay: Induction of EGFR exon 19 deletion mutant degradation in human HCC827 cells up to 100 nM treated 8 hrs post serum starvation measured after 16 hrs by Western blot analysis; type: cell-based
# [10] = biological target: Epidermal growth factor receptor (Homo sapiens, UniProt P00533, L858R); design: species or system Hofmanni bacterium
# [11] = system: Epidermal growth factor receptor (Homo sapiens), P00533 [L858R]; assay: Induction of EGFR L858R degradation in human H3255 cells assessed as reduction in EGFR autophosphorylation up to 100 nM treated 8 hrs post serum starvation measured after 16 hrs by Western blot analysis; type: cell-based
# NCI-H3255 [12] = assay: Effect on AKT level in human H3255 cells up to 10 uM treated 8 hrs post serum starvation measured after 16 hrs by Western blot analysis; type: ADME, cell-based; settings: nci-h3255, 16 h
# HCC827 [13] = assay: Up regulation of DAD1 expression in human HCC827 cells at 100 nM measured after 16 hrs by LC-MS analysis; type: functional, cell-based
# Outline: (§2)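 HCC-827 cells serum-starved 8 h, then treated at 100 nM for 16 h. Collected for label-free quantitative LC–MS proteomics; LFQ intensity compared between treated and control groups; three independent experiments.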
# [14] = biological target: von Hippel-Lindau disease tumor suppressor/Epidermal growth factor receptor (Homo sapiens, UniProt P00533+P40337, L858R)
# HCC827 [15] = assay: Down regulation of NGDN expression in human HCC827 cells at 100 nM measured after 16 hrs by LC-MS analysis; type: functional, cell-based; outline: as §2
# [16] = biological target: T1, Epidermal growth factor receptor; assay: Induction of wild-type EGFR degradation in human OVCAR8 cells at up to 10 uM treated 8 hrs post serum starvation measured after 16 hrs by Western blot analysis; type: cell-based
# HCC827 [17] = assay: Up regulation of SEC61G expression in human HCC827 cells at 100 nM measured after 16 hrs by LC-MS analysis; type: functional, cell-based; outline: as §2
# [18] = biological target: T1, Epidermal growth factor receptor; assay: Induction of wild-type EGFR degradation in human H1299 cells at up to 10 uM treated 8 hrs post serum starvation measured after 16 hrs by Western blot analysis; type: cell-based
# HCC827 [19] = assay: Effect on AKT level in human HCC827 cells up to 10 uM treated 8 hrs post serum starvation measured after 16 hrs by Western blot analysis; type: ADME, cell-based; settings: hcc827, 16 h
# HCC827 [20] = assay: Up regulation of BIN1 expression in human HCC827 cells at 100 nM measured after 16 hrs by LC-MS analysis; type: functional, cell-based; outline: as §2
# HCC827 [21] = assay: Down regulation of TXNIP expression in human HCC827 cells at 100 nM measured after 16 hrs by LC-MS analysis; type: functional, cell-based; outline: as §2
# HCC827 [22] = assay: Up regulation of RRM2 expression in human HCC827 cells at 100 nM measured after 16 hrs by LC-MS analysis; type: functional, cell-based; outline: as §2
# [23] = biological target: von Hippel-Lindau disease tumor suppressor/Epidermal growth factor receptor (Homo sapiens, UniProt P00533+P40337); assay: Protac activity at VHL/EGFR exon 19 deletion mutant in human HCC827 cells assessed as induction of EGFR degradation treated 8 hrs post serum starvation measured after 16 hrs by Western blot analysis
# HCC827 [24] = assay: Up regulation of HMGCS1 expression in human HCC827 cells at 100 nM measured after 16 hrs by LC-MS analysis; type: functional, cell-based; outline: as §2
# [25] = Toxicity in Swiss albino mouse assessed as clinical changes at 50 mg/kg, ip; type: organism-based; settings: in vivo
# [26] = Cmax in Swiss albino mouse at 50 mg/kg, ip measured after 8 hrs; type: ADME, organism-based; design: dose 50 mg/kg, route intraperitoneal; settings: in vivo
# [27] = Cmax in Swiss albino mouse at 50 mg/kg, ip measured after 24 hrs; type: ADME, organism-based; design: dose 50 mg/kg, route intraperitoneal; settings: in vivo
# [28] = system: von Hippel-Lindau disease tumor suppressor/Epidermal growth factor receptor (Homo sapiens), P00533+P40337 [L858R]; assay: Protac activity at VHL/EGFR L858R mutant in human H3255 cells assessed as induction of EGFR degradation up to 500 nM treated 8 hrs post serum starvation measured after 16 hrs by Western blot analysis; type: cell-based; outline: as §1
# [29] = system: von Hippel-Lindau disease tumor suppressor/Epidermal growth factor receptor (Homo sapiens), P00533+P40337 [L858R]; assay: Protac activity at VHL/EGFR L858R mutant in human H3255 cells assessed as reduction in EGFR autophosphorylation up to 10 uM treated 8 hrs post serum starvation measured after 16 hrs by Western blot analysis; type: cell-based
# [30] = system: von Hippel-Lindau disease tumor suppressor/Epidermal growth factor receptor (Homo sapiens), P00533+P40337 [UNDEFINED MUTATION]; assay: Protac activity at VHL/EGFR exon 19 deletion mutant in human HCC827 cells assessed as induction of EGFR degradation at 1 to 10 uM treated 8 hrs post serum starvation measured after 16 hrs by Western blot analysis; type: cell-based; outline: as §1
# [31] = system: von Hippel-Lindau disease tumor suppressor/Epidermal growth factor receptor (Homo sapiens), P00533+P40337 [UNDEFINED MUTATION]; assay: Protac activity at VHL/EGFR exon 19 deletion mutant in human HCC827 cells assessed as reduction in AKT phosphorylation up to 10 uM treated 8 hrs post serum starvation measured after 16 hrs by Western blot analysis; type: cell-based
# [32] = system: von Hippel-Lindau disease tumor suppressor/Epidermal growth factor receptor (Homo sapiens), P00533+P40337 [UNDEFINED MUTATION]; assay: Protac activity at VHL/EGFR exon 19 deletion mutant in human HCC827 cells assessed as reduction in EGFR autophosphorylation up to 10 uM treated 8 hrs post serum starvation measured after 16 hrs by Western blot analysis; type: cell-based
# [33] = system: von Hippel-Lindau disease tumor suppressor/Epidermal growth factor receptor (Homo sapiens), P00533+P40337 [UNDEFINED MUTATION]; assay: Protac activity at VHL/EGFR exon 19 deletion mutant in human HCC827 cells assessed as induction of EGFR degradation up to 500 nM treated 8 hrs post serum starvation measured after 16 hrs by Western blot analysis; type: cell-based
# [34] = system: von Hippel-Lindau disease tumor suppressor/Epidermal growth factor receptor (Homo sapiens), P00533+P40337 [L858R]; assay: Protac activity at VHL/EGFR L858R mutant in human H3255 cells assessed as induction of EGFR degradation at 1 to 10 uM treated 8 hrs post serum starvation measured after 16 hrs by Western blot analysis; type: cell-based; outline: as §1
# [35] = system: von Hippel-Lindau disease tumor suppressor/Epidermal growth factor receptor (Homo sapiens), P00533+P40337 [L858R]; assay: Protac activity at VHL/EGFR L858R mutant in human H3255 cells assessed as reduction in AKT phosphorylation up to 10 uM treated 8 hrs post serum starvation measured after 16 hrs by Western blot analysis; type: cell-based
structure (smiles),measurement,setting,value
COc1cc2ncnc(Nc3ccc(F)c(Cl)c3)c2cc1OCCCN1CCN(C(=O)CCOCCOCCOCCC(=O)N[C@H](C(=O)N2C[C@H](O)C[C@H]2C(=O)NCc2ccc(-c3scnc3C)cc2)C(C)(C)C)CC1,Activity,[1],inactive
COc1cc2ncnc(Nc3ccc(F)c(Cl)c3)c2cc1OCCCN1CCN(CCC(=O)NCCCCCCNc2cccc3c2C(=O)N(C2CCC(=O)NC2=O)C3=O)CC1 (configuration not stated),Activity,[2],Active
COc1cc2ncnc(Nc3ccc(F)c(Cl)c3)c2cc1OCCCN1CCN(C(=O)CCOCCC(=O)N[C@H](C(=O)N2C[C@H](O)C[C@H]2C(=O)NCc2ccc(-c3scnc3C)cc2)C(C)(C)C)CC1,Activity,[1],inactive
COc1cc2ncnc(Nc3ccc(F)c(Cl)c3)c2cc1OCCCN1CCN(CCC(=O)NCCCCCCCCOc2cccc3c2C(=O)N(C2CCC(=O)N(C)C2=O)C3=O)CC1 (configuration not stated),Activity,NCI-H3255 [3],Active
same,Activity,[4],Active
same,Kd,[5],3 nM
same,Activity,[6],Active
same,Activity,[7],inactive
same,Activity,[8],Active
same,Activity,[9],inactive
same,Kd,[10],4.3 nM
same,Activity,[11],Active
COc1cc2ncnc(Nc3ccc(F)c(Cl)c3)c2cc1OCCCN1CCN(C(=O)CCCCCCCCCC(=O)N[C@H](C(=O)N2C[C@H](O)C[C@H]2C(=O)NCc2ccc(-c3scnc3C)cc2)C(C)(C)C)CC1,Activity,NCI-H3255 [12],Non-Toxic
same,Activity,NCI-H3255 [3],Active
same,Kd,[5],11 nM
same,Activity,HCC827 [13],Active
same,DC50,[14],3.3 nM
same,Activity,HCC827 [15],Active
same,Activity,[16],Not Active
same,Activity,HCC827 [17],Active
same,Activity,[18],Not Active
same,Activity,HCC827 [19],Non-Toxic
same,Activity,HCC827 [20],Active
same,Activity,HCC827 [21],Active
same,Activity,HCC827 [22],Active
same,DC50,[23],5 nM
same,Kd,[10],12 nM
same,Activity,HCC827 [24],Active
same,Activity,[25],Non-Toxic
same,Cmax,[26],5000 nM
same,Cmax,[27],1000 nM
COc1cc2ncnc(Nc3ccc(F)c(Cl)c3)c2cc1OCCCN1CCN(C(=O)CCCCCCCCCC(=O)N[C@H](C(=O)N2C[C@@H](O)C[C@@H]2C(=O)NCc2ccc(-c3scnc3C)cc2)C(C)(C)C)CC1,Activity,NCI-H3255 [3],Active
same,Kd,[5],8.6 nM
same,Kd,[10],9 nM
COc1cc2ncnc(Nc3ccc(F)c(Cl)c3)c2cc1OCCCN1CCN(C(=O)CCOCCOCCOCCOCCOCCC(=O)N[C@H](C(=O)N2C[C@H](O)C[C@H]2C(=O)NCc2ccc(-c3scnc3C)cc2)C(C)(C)C)CC1,Activity,[1],inactive
COc1cc2ncnc(Nc3ccc(F)c(Cl)c3)c2cc1OCCCCCOCCOCCC(=O)N[C@H](C(=O)N1C[C@H](O)C[C@H]1C(=O)NCc1ccc(-c2scnc2C)cc1)C(C)(C)C,Activity,[28],Active
same,Activity,NCI-H3255 [3],Active
same,Activity,[29],Active
same,Activity,[30],inactive
same,Activity,[31],Active
same,Activity,[32],Active
same,Activity,[33],Active
same,Activity,[34],inactive
same,Activity,[35],Active
COc1cc2ncnc(Nc3ccc(F)c(Cl)c3)c2cc1OCCCN1CCN(CCC(=O)NCCOCCNc2cccc3c2C(=O)N(C2CCC(=O)NC2=O)C3=O)CC1 (configuration not stated),Activity,[2],Active
COc1cc2ncnc(Nc3ccc(F)c(Cl)c3)c2cc1OCCCN1CCN(CCC(=O)NCCOCCOCCOCCOCCOCCNc2cccc3c2C(=O)N(C2CCC(=O)NC2=O)C3=O)CC1 (configuration not stated),Activity,[2],Active
COc1cc2ncnc(Nc3ccc(F)c(Cl)c3)c2cc1OCCCN1CCOCC1,Activity,NCI-H3255 [3],Active
